Screens from PubChem BioAssay.
Rows were chosen to be rich in hits. Some 2.4% of all compounds tested hit in one or more screens of this group.
Efa HMGR inh = blocks class II HMG-CoA reductase of Enterococcus faecalis. purified E. faecalis HMGR, NADPH absorbance 340 nm kinetic. inhibition, % at 10 µM. 190,000 tested, 0.41% active;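 active means inhibition above a set limit, the median over all tested compounds plus 3 SD, cut at about 9.5% in these data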;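 further: enzyme runs in reverse so mevalonate oxidation gives rising NADPH absorbance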
Measles CPE = protection of cells from measles virus; Measles virus-infected cells, CPE protection, absorbance; protection (pct of control), % at 4 µM; 140,000 tested, 1.5% active; in the data active means protection mostly above about 24%, no sharp cut-off; inactive means mostly below about 26%
Yeast growth inh = chemicals that inhibit yeast BB579 growth in restrictive medium (lifespan-shortening candidates); S. cerevisiae BB579 growth, OD615, 48 h; inhibition, % at 10 µM; 140,000 tested, 0.51% active;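 active means inhibition above a set limit, 3 SD over the mean compound inhibition, cut at about 44% in these data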
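Assay system: S. cerevisiae DeaD strain BB579 yeast. Medium: CSMM-D restrictive synthetic medium containing dextrose (glucose). Times: 4 h cell preincubation, 48 h compound exposure, 30 °C humidified. Signal: OD615 turbidity measurement. Benchmarks: positive control amphotericin B 10 µg/mL.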
Arbovirus inh = antivirals against arbovirus infection. inhibition, % at 10 µM. 200,000 tested, 0.37% active. arbovirus infection cell-based antiviral screen. AID 1251; in the data active means inhibition above about 30%
Rad51 HR inh = blocks human Rad51 in homologous recombination; Q06609; hRad51 DNA strand exchange, fluorescence dequenching; inhibition, % at 10 µM; 200,000 tested, 0.085% active;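 active means inhibition above 40% at the single screening dose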
Target sequence (Q06609 whole entry, looked up): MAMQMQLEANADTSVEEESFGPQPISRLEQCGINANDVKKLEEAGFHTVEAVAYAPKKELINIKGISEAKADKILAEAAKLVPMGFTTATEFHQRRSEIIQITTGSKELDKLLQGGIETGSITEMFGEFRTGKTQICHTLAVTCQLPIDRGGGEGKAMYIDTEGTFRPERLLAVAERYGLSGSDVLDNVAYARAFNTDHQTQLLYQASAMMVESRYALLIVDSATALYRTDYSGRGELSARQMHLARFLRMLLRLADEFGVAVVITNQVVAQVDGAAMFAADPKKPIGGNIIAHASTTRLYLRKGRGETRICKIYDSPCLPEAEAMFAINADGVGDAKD
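System: hRad51 filaments on single-stranded DNA; reagent: Fluorescein- and BHQ1-tagged 47-mer duplex; compound dosing: one concentration, 10 µM final; timing: filaments 15 min 37 °C, then compound 30 min; measured by: fluorescein emission 520 nm, excitation 485 nm; benchmarks: per-plate controls and blanks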
Yeast life ext = yeast lifespan extension. S. cerevisiae growth with nicotinamide, OD615; deaD strain in restrictive glucose medium. inhibition of the nicotinamide effect, % at 10 µM. 130,000 tested, 0.68% active;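 active means inhibition above a set limit, placed 3 SD over the median of all compounds, cut at about 26% in these data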
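Material: Modified budding yeast, DeaD strain | Medium: Restrictive glucose medium | Probe or stimulus: 1.5 mM nicotinamide | Dosing: Single dose 10 µM compound, 0.25% DMSO | Times: 48 h at 30 °C | Technique: OD615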
Of the large screens only hits and unclear results are named; the others gave an inactive call.

COc1ccc(CNC(=O)COC(=O)c2ccco2)cc1	none (no result: Measles CPE, Yeast growth inh, Yeast life ext)
CCOc1cc(N2CCOCC2)c(OCC)cc1NC(C)C(=O)N1CCC(C)CC1 (configuration not stated)	none
N=c1c2c(-c3ccccc3)c(-c3ccccc3)n(Cc3ccco3)c2ncn1CCCn1ccnc1	Yeast life ext 43 (no result: Rad51 HR inh)
O=C(c1ccc(-n2cnnn2)cc1)N(C1CCCCC1)C1CCCCC1	none (no result: Measles CPE, Yeast growth inh, Yeast life ext)
O=C1NCCN1Cc1ccc(F)cc1	Measles CPE 35.9
Cc1cc(C)nc(NC(=O)C2c3ccccc3Oc3ccccc32)n1	none (no result: Measles CPE, Yeast growth inh, Yeast life ext)
Cc1noc(C(=O)Nc2cccc(O)c2)c1Cl	none (no result: Efa HMGR inh, Measles CPE, Yeast growth inh, Arbovirus inh, Yeast life ext)
CC(C)(C)c1cc(NCCCn2ccnc2)n2ncc(-c3ccc(Cl)cc3)c2n1	Yeast growth inh 86
O=C(CSc1nnc(C2CC2)n1-c1ccccc1)Nc1ccc(N2CCOCC2)cc1	Measles CPE 39
COc1cccc(C(=O)O/N=C(\N)c2ccncc2)c1	none
NC(N)=N/N=C/c1ccc(OCc2ccc(Cl)cc2)cc1	Yeast growth inh 77.8
O=S(=O)([O-])CCC[n+]1c(SCCCS(=O)(=O)O)sc2ccc(Cl)cc21	Measles CPE 35
O=S(=O)(/N=C(/Nc1ccc(F)c(F)c1F)c1ccccc1)c1ccccc1	none
O=C(Nc1ccccc1)C1=C(c2ccccc2)S(=O)(=O)CCS1(=O)=O	Rad51 HR inh 41.6 (no result: Measles CPE, Yeast growth inh, Yeast life ext)
Cc1ccc(N2C(=O)Nc3ccc(Br)cc3C2(O)C(=O)NCCCN(C)C)cc1C (configuration not stated)	Measles CPE 50
CCOCCCNc1nc2ccccc2[nH]1	Measles CPE 45.6
COc1cc(OC)nc(-n2ncc(Br)c(Br)c2=O)n1	Yeast life ext 38
Cc1c(NC(=O)C(=O)/C=C(/O)c2ccccc2)c(=O)n(-c2ccccc2)n1C	Yeast life ext 67.1
Cc1ccc(S(=O)(=O)C/N=C(/NC(=S)N(c2ccccc2)c2ccccc2)c2ccccc2)cc1	Yeast life ext 46
Cc1ccccc1C(C(=O)NC1CCCCC1)N(C(=O)c1ccccn1)c1cccnc1 (configuration not stated)	none (no result: Measles CPE, Yeast growth inh, Yeast life ext)
O=c1[nH]c(Nc2ccccc2)cc2cc(Br)ccc12	none (no result: Efa HMGR inh, Measles CPE, Yeast growth inh, Arbovirus inh, Yeast life ext)
CC1CCCC(C)N1C(=O)CSc1nnc(NC(=O)Cc2cccs2)s1 (configuration not stated)	Measles CPE 46
Cc1ccccc1NC(=O)Cn1c(CCC(=O)O)ccc1-c1cccs1	Efa HMGR inh 19 (no result: Measles CPE, Yeast growth inh, Yeast life ext)
CCOc1ccc(S(=O)(=O)NCCC(=O)OC(C)C(=O)N2CCc3ccccc32)cc1 (configuration not stated)	Measles CPE 53.5
CC(C)NC(=O)COC(=O)c1cc(Br)ccc1Cl	Measles CPE 51.6
COc1ccc(N2C(=O)CS/C2=C\[N+](=O)[O-])cc1	Efa HMGR inh 15.0
O=[N+]([O-])c1ccc(N2CCN(C(=S)Nc3ccc(F)cc3F)CC2)cc1	none (no result: Measles CPE, Yeast growth inh, Yeast life ext)
N=c1c2c(-c3ccccc3)c(-c3ccccc3)n(Cc3ccco3)c2ncn1CCCN1CCOCC1	Efa HMGR inh 11 (no result: Measles CPE, Yeast growth inh, Yeast life ext)
COc1c(Cl)cc(C(=O)O)cc1Cl	none (no result: Efa HMGR inh, Measles CPE, Yeast growth inh, Arbovirus inh, Yeast life ext)
CCCCCCCCCn1c2c(c(=N)c3c1CCC3)CCCC2	none (no result: Measles CPE, Yeast growth inh, Yeast life ext)
CC1=C(C)/C(=N\OS(=O)(=O)c2ccccc2)C=CC1=O	Yeast growth inh 100
CCCCN(C(=O)/C=C/c1ccco1)c1c(N)n(Cc2ccccc2)c(=O)[nH]c1=O	none (no result: Measles CPE, Yeast growth inh, Yeast life ext)
COc1ccc(-c2cc(C(=O)Nc3c(C)n(C)n(-c4ccccc4)c3=O)no2)cc1OC	none (no result: Measles CPE, Yeast growth inh, Yeast life ext)
CCOC(=O)C1(CCc2ccccc2)CCN(C(=O)C2CCOCC2)CC1	none (no result: Measles CPE, Yeast growth inh, Rad51 HR inh, Yeast life ext)
CN(C)C(=O)c1nnsc1Sc1ccc(Cl)cc1	none (no result: Measles CPE, Yeast growth inh, Yeast life ext)
CC1(C)N([O-])C2=C(c3ccccc3C2=O)[N+](=O)C1(C)C	Yeast life ext 53
Cc1cc(C(=O)CSc2nc3ccccc3[nH]2)c(C)n1CC1CCCO1 (configuration not stated)	Measles CPE 39
CCOC(=O)CN1C(=O)N[C@H](c2ccc(Br)cc2)C(C(C)=O)=C1C	Yeast life ext 45.9
Cc1cc(-n2nnc3ccccc32)nc2ccccc12	Measles CPE 31
O=C(O)c1[nH]c2ccc([N+](=O)[O-])cc2c1-c1ccccc1	none (no result: Efa HMGR inh, Measles CPE, Yeast growth inh, Arbovirus inh, Yeast life ext)
Cc1noc(C)c1C(=O)NCc1cccs1	Measles CPE 44.5
NC(=O)COC(=O)CCSc1ccc(Cl)cc1	none (no result: Measles CPE, Yeast growth inh, Yeast life ext)
COCCn1c(SC(C)C(=O)Nc2ncc(Cl)cc2Cl)nc2ccccc21 (configuration not stated)	Measles CPE 53, Arbovirus inh 31
O=C(Nc1ccc2c(c1)C(=O)N(c1ccccc1)C2=O)C1CCCO1 (configuration not stated)	Efa HMGR inh 12.4 (no result: Yeast life ext)
Cc1ccc(S(=O)(=O)/N=C(/NC(=S)Nc2ccccc2)c2ccccc2)cc1	none
Nn1cc(-c2ccccc2)nc1SCC(=O)N1CCN(S(=O)(=O)c2ccc(Cl)cc2)CC1	Measles CPE 22.7
CC(=O)N1N=C(c2ccc(Cl)cc2)OC1(C)C	Yeast growth inh 48
O=C(Nc1nc(-c2ccc3c(c2)OCO3)cs1)C1COc2ccccc2O1 (configuration not stated)	Arbovirus inh 52
CCN(CC)c1ccc2cc(C(N)=O)c(=O)oc2c1	none (no result: Yeast life ext)
Cn1c(N)c(C(=O)COC(=O)c2cc(-c3ccccc3)nc3ccccc23)c(=O)n(Cc2ccccc2)c1=O	Yeast life ext 30.5
O=C1N(Cc2cccnc2)C[C@@H]2C[C@@H](c3ccc4nsnc4c3)N3CCC[C@@]123	none (no result: Measles CPE, Yeast growth inh, Rad51 HR inh, Yeast life ext)
COc1cccc(C(=O)Nc2nc(-c3ccc4c(c3)OCO4)cs2)c1	Arbovirus inh 42
CCN(CC)CCN(Cc1cc2ccc(C)cc2[nH]c1=O)C(=O)Nc1ccc(Cl)cc1	none (no result: Measles CPE, Yeast growth inh, Yeast life ext)
C(=C/c1ccnc2nc(SC/C=C/c3ccccc3)nn12)/c1ccccc1	none
O=C(NCCO)c1ccccc1O	Measles CPE 26
O=C(CN1CCOCC1)Nc1ncc(Cc2cccc(Cl)c2Cl)s1	none
CC(=O)N1C(=O)c2cccc3cccc(c23)C(=O)N1C(C)=O	Measles CPE 54
COc1ccc(/C(O)=C/C(=O)C(=O)Nc2c(C)n(C)n(-c3ccccc3)c2=O)cc1	Yeast life ext 72.6
CCCOC(=O)CCCCCCCCC(O)CN1CCCCC1 (configuration not stated)	none (no result: Measles CPE, Yeast growth inh, Yeast life ext)
O=C(Oc1ccccc1O)c1cccc2ccccc12	Efa HMGR inh 18 (no result: Measles CPE, Yeast growth inh, Yeast life ext)
Nc1nc(SCc2ccc(Cl)cc2Cl)n[nH]1	none
CCc1c(C)c(C#N)c2nc3ccccc3n2c1NCCN(C)C	none
COC(=O)[C@@H]1CCCN1C(=O)[C@@H](NC(=O)OC(C)(C)C)C(C)C	none (no result: Efa HMGR inh, Measles CPE, Yeast growth inh, Arbovirus inh, Yeast life ext)
O=C(NCc1cccs1)C1CC(=O)N(c2ccc(Cl)cc2)C1 (configuration not stated)	none (no result: Measles CPE, Yeast growth inh, Yeast life ext)
COc1ccc(C(=O)c2ccc([N+](=O)[O-])cc2Cl)cc1	none (no result: Measles CPE, Yeast growth inh, Yeast life ext)
Cc1cc[n+](CC(=O)c2cc3ccccc3oc2=O)cc1	Yeast life ext 29 (no result: Rad51 HR inh)
C=CCOc1c(Br)cc(CNc2ccc(NC(=O)C(C)C)c(OC)c2)cc1OCC	none
